# In the library only some 1.6% were active in any assay of this set; here they are far more common.
# MsrA inhibitor: inhibits bovine methionine sulfoxide reductase A; purified bovine MsrA, absorbance read-out; 0.75% of 360,000 active; inhibition, % at 15.5 µM; AID 651718; in the data active = inhibition above about 4.5%;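 note: 0% = vehicle wells with enzyme and 100% = reference inhibitor wells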
# SKN-1 inh: C. elegans SKN-1 inhibition; C. elegans VP596 Pgst-4::GFP/RFP ratio, acrylamide-induced, 24 h; AID 624304; inhibition, % at 21.8 µM; 0.49% of 360,000 active;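 active = interference check ratio from 0.5 to 1.5 plus GFP to RFP signal ratio inhibition reaching or exceeding a fixed threshold, cut at about 30% in these data, passing the limit was not always enough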
# p-CIP stab down: lowers stability of the mouse p/CIP coactivator protein; Q05BA5; decrease of EGFP signal, % at 10 µM; 0.01% of 290,000 active; F442A p/CIP-EGFP cells, EGFP fluorescence, 16 h;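 active = EGFP signal decrease of at least 30% at 10 µM or well 3 SD below plate mean, unless failing retest; inactive = the rest, including hits failing retest or dose response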
# Target sequence (Q05BA5 1-1403): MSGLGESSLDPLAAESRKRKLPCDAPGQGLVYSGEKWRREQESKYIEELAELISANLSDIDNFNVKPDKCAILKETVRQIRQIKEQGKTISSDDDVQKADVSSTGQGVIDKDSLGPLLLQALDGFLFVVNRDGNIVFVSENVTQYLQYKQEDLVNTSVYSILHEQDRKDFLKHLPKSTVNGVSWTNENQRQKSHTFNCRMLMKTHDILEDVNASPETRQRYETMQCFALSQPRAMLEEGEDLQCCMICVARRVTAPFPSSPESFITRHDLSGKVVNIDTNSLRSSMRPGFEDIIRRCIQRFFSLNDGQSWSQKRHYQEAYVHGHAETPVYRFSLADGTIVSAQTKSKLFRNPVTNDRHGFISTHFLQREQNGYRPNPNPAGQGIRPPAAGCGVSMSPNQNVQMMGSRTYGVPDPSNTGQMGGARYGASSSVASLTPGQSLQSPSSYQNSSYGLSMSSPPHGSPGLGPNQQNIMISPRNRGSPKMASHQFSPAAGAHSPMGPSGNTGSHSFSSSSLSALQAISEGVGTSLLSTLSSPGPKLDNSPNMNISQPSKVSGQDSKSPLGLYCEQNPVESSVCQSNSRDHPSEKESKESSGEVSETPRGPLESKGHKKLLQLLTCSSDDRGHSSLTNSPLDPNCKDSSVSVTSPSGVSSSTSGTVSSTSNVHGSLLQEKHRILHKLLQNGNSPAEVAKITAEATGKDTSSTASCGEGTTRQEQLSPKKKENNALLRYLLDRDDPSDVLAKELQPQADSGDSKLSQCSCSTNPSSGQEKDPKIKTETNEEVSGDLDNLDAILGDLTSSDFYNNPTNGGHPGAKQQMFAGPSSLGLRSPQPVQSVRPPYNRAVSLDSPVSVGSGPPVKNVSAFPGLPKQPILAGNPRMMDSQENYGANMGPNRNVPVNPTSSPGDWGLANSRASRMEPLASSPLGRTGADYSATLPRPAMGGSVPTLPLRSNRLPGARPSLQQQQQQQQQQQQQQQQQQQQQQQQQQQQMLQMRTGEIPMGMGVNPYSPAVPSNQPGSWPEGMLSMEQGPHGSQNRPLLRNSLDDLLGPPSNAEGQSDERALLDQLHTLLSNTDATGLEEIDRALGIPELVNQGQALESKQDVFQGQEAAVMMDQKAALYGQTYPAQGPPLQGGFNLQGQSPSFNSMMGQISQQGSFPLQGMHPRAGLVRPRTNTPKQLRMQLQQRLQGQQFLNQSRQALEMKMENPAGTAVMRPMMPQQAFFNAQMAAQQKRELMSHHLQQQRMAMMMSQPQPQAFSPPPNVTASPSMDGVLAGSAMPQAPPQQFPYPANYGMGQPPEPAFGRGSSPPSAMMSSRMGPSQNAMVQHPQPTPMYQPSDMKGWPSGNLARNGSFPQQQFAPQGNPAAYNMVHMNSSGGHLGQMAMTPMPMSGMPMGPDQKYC
# MsrA act: activators of bovine methionine sulfoxide reductase A; purified bovine MsrA, absorbance read-out; AID 602163; 0.3% of 360,000 active; activation, % at 10.6 µM; in the data active = activation above about 7.5%;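 note: 0% = vehicle and 100% = reference activator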
# MT1-MMP act inh: blocks activation of human MT1-MMP; 0.061% of 360,000 active; GFP/RFP ratio change, % at 20 µM; P50281; HT1080 RFP-PRO-GFP cells, GFP/RFP ratio fluorescence, overnight; percent of plate control window, DMSO zero;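 active = GFP/RFP ratio change of at least 30% with cell ATP level not reduced by more than half and red fluorescence within 50% of control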
#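 Read-out: GFP/RFP fluorescence ratio; Test system: RFP-PRO-GFP reporter HT1080 cells; Compound dosing: single-point 20 µM compound, 1% DMSO; Times: overnight compound exposure at 37 °C.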
# An asterisk follows results filed as active; . = not tested or not shown.
SMILES,MsrA inhibitor,SKN-1 inh,p-CIP stab down,MsrA act,MT1-MMP act inh
C[C@H]1CN(S(=O)(=O)C(C)(C)C)[C@H](CCO)/C1=C\CCO,1,.,.,.,.
Cc1nn(C(=O)CCC(=O)NCc2cccc(F)c2)c2ccccc12,-1,34*,-8,-1,-6
CN(C)c1ccc(N=Nc2ccc3ncccc3c2)cc1,-1,59*,.,-1,23
COC(=O)c1ccc(NC(=O)CSc2nnc(COc3ccc4c(c3)CCCC4)o2)cc1,0,-5,-6,-5,7
CC(/C=N/N1CCN(c2ccccn2)CC1)=C\c1ccccc1,0,67*,-13,-3,4
C=CCC1CCCCC1=C(C#N)c1ccccc1 (stereo not drawn),-2,46*,.,-1,-1
Cc1cc(C)n(CC(O)Cn2c(C)c(C)c3ccccc32)n1 (stereo not drawn),-1,63*,-3,-4,2
CN1CCCCC(NC(=O)COCc2ccccc2)C1=O (stereo not drawn),0,.,.,.,.
COc1ccc(Cc2nc(-c3ccc(Cl)cc3)no2)cc1,0,35*,8,-3,6
COc1ccc(NC(=O)N(C)C[C@H]2OCc3cnnn3CCCC(=O)N([C@H](C)CO)C[C@@H]2C)c(OC)c1,1,.,.,.,.
O=S(=O)(Nc1cccnc1)c1ccc(Cl)cc1,-1,-4,-19,-16,1
CSc1ccc(-c2cc(=O)c3ccccc3o2)cc1,2,47*,4,-15,.
CCCc1cc2nnc(SCC(=O)N(C)C3CCCCC3)n2c(N)n1,-1,43*,-7,-1,-5
C=CCn1c(-c2ccccc2)ccc(C#N)c1=O,-1,65*,-11,1,1
CN(C(=O)CCc1cn(C)c2ccccc12)c1ccc(Oc2cccnc2)cc1,-1,.,.,.,.
CCSC1=N/C(=C\c2ccc(C(=O)O)cc2)C(=O)S1,1,9,-2,-4,11
Cc1ccc(C(=O)N2O[C@]34C=C[C@]25C[C@@H](O)CC[C@]5(C)C3CC[C@]2(C)[C@@H]([C@H](C)/C=C/[C@H](C)C(C)C)CC[C@H]24)cc1 (stereo partly drawn),0,.,.,.,.
Clc1ccc(-c2nnc(SCc3ccon3)o2)c(Cl)c1,-1,37*,0,-3,2
COc1cc(OC)cc(C(=O)NCc2ccc3c(c2)cc(C)n3C)c1,1,55,-12,0,26
COc1ccc(-c2ccc3c(n2)CCCN3Cc2ccccc2C(F)(F)F)cc1,2,.,.,.,.
CCOC(=O)c1nnn(-c2nonc2-n2cccc2)c1CN1CCC(C)CC1,0,0,0,-4,-22
CC1CCN(CC(=O)Nc2cccc(C(=O)Nc3cccc(C(F)(F)F)c3)c2)CC1,-2,44*,-18,1,-1
O=C(O)C(Oc1ccc2ccccc2c1)c1ccccc1 (stereo not drawn),1,40*,.,0,2
COc1cc2[nH]c(C(=O)Nc3ccc4c(c3)OCCO4)cc2c(OC)c1OC,1,3,-3,-4,7
Cc1ccc(C)c(S(=O)(=O)/N=C2\C=C(NS(=O)(=O)c3ccccc3)C(=O)c3ccccc32)c1,-1,39*,-1,-3,23
SMILES,MsrA inhibitor,SKN-1 inh,p-CIP stab down,MsrA act,MT1-MMP act inh
COc1ccc(/C=N/Nc2nc(=O)[nH]nc2C)cc1OC,5,4,3,-1,2
Cn1c(N/N=C/c2ccccc2)nc2sc3c(c2c1=O)CCC3,0,48*,4,-3,5
CCOc1ccc2c(=O)c(Oc3ccccc3OCC)coc2c1,1,36*,-7,-12,-7
COc1ccccc1N=c1oc2cc(O)ccc2cc1C(N)=O,2,17,-25,-2,-25
COC(=O)[C@]1(Cc2ccccc2)NC=C(C(=O)c2ccccc2)[C@@H]1c1cccs1,1,.,.,.,.
O=C(Nc1nc(-c2ccc(Cl)s2)cs1)c1ccco1,1,85*,10,-3,2
CCOc1cc2c(cc1OCC)C(C(=O)O)C(c1cc(OC)c(OC)c(OC)c1)N(C)C2=O (stereo not drawn),0,36*,-12,-3,0
CS(=O)(=O)c1ccc2nc(NC(=O)c3ccc(Cl)cc3)sc2c1,0,-9,-6,-4,2
Cc1cc2c(c(=O)o1)[C@@]1(C(=O)N(C)c3cccc(Br)c31)C1=C(CCCC1=O)O2,0,.,.,.,.

# Bioassay records deposited in PubChem BioAssay by several laboratories.
